Measured values: ChEMBL document CHEMBL3046149, “Synthesis, fungicidal activity, and sterol 14α-demethylase binding interaction of 2-azolyl-3,4-dihydroquinazolines on Penicillium digitatum” (J Agric Food Chem, 2013)
Values after ≈ are worked out from the molar mass of the structure shown.

Columns and labels:
Penicillium digitatum [1] = assay: Fungicidal activity against Penicillium digitatum assessed as inhibition of mycelium measured after 48 hr; type: functional, organism-based
In short: (§1)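 Poisoned-agar test on P. digitatum. Compounds in DMSO were mixed into molten agar at about 45–50 °C, at 1–50 μg/mL. Blank medium was the control. 5 mm plugs taken from the margins of actively growing mycelial colonies were placed at plate centres. Plates were run in triplicate at 26 °C in darkness. Colony diameter was read at 48 h; inhibition % = (control − treated diameter)/control diameter.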

Penicillium digitatum [2] = assay: Fungicidal activity against Penicillium digitatum assessed as inhibition of mycelium at 1 ug/ml measured after 48 hr; type: functional; in short: as §1
Penicillium digitatum [3] = assay: Fungicidal activity against Penicillium digitatum assessed as inhibition of mycelium at 50 ug/ml measured after 48 hr; type: functional; in short: as §1
Penicillium digitatum [4] = assay: Fungicidal activity against Penicillium digitatum assessed as inhibition of mycelium at 10 ug/ml measured after 48 hr; type: functional; in short: as §1
Penicillium digitatum [5] = assay: Fungicidal activity against Penicillium digitatum assessed as inhibition of mycelium at 5 ug/ml measured after 48 hr; type: functional; in short: as §1
[6] = target: T1, P450 sterol 14-alpha-demethylase (Penicillium digitatum, UniProt E3SW77); assay: Binding affinity to Penicillium digitatum CYP51
T1 sequence (E3SW77 whole entry): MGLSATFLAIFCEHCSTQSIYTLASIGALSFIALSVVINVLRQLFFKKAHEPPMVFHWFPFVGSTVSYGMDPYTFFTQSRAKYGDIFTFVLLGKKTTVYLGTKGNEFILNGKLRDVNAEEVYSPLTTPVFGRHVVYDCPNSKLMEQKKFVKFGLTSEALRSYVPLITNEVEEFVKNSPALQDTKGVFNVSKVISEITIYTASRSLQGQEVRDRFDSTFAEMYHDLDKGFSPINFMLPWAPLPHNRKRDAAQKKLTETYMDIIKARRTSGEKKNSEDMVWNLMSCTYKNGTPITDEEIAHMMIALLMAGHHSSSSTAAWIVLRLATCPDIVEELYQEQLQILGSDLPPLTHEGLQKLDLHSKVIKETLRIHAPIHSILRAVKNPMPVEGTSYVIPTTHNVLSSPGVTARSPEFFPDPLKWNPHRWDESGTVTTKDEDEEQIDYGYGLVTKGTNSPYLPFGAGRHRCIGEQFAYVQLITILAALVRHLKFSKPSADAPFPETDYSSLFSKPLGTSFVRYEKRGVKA
In short: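 Recombinant His-tagged P. digitatum CYP51 from E. coli BL21(DE3), Ni-NTA purified, in 100 mM PBS pH 7.2. Difference spectra at 350−500 nm were recorded 1 min after adding compound at room temperature, with DMSO below 0.5%. Kd came from a Hanes−Woolf plot of [I] versus [I]/ΔA, using Amax from the saturated absorbance shift.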

Penicillium digitatum [7] = assay: Fungicidal activity against Penicillium digitatum assessed as inhibition of mycelium at 25 ug/ml measured after 48 hr; type: functional; in short: as §1
Penicillium digitatum [8] = assay: Antifungal activity against Penicillium digitatum assessed as growth inhibition

SMILES	IC50 (Penicillium digitatum [1]) [µg/mL]	inhibition at 1 µg/mL (Penicillium digitatum [2]) [%]	inhibition at 50 µg/mL (Penicillium digitatum [3]) [%]	inhibition at 10 µg/mL (Penicillium digitatum [4]) [%]	inhibition at 5 µg/mL (Penicillium digitatum [5]) [%]	Kd [6] [µM]	inhibition at 25 µg/mL (Penicillium digitatum [7]) [%]	IC50 (Penicillium digitatum [8]) [µM]
CC(=O)CC1c2ccccc2N=C(n2ccnc2)N1C(C)C (configuration not stated)	126 (≈ 425 µM)	0	28	15	4			
CCCCN1C(n2ccnc2)=Nc2ccccc2C1CC(C)=O (configuration not stated)	15.6 (≈ 50.2 µM)	5	100	29	14	13.3	57	50.2
CC(=O)CC1c2ccccc2N=C(n2ccnc2)N1c1ccc(Cl)cc1 (configuration not stated)	10.4 (≈ 28.5 µM)	0	100	35	14	2.91	100	28.5
CC(=O)CC1c2ccccc2N=C(n2ccnc2)N1c1ccc(F)cc1 (configuration not stated)	4.14 (≈ 11.9 µM)	9	100	86	52	0.976	100	11.9
CC(=O)CC1c2ccccc2N=C(n2ccnc2)N1c1ccccc1 (configuration not stated)	5.06 (≈ 15.3 µM)	8	100	61	29			
CC(=O)CC1c2cc(Cl)ccc2N=C(n2ccnc2)N1c1ccc(F)cc1 (configuration not stated)	7.12 (≈ 18.6 µM)	9	100	64	21	2.4	100	18.6
CC(=O)CC1c2cc(Cl)ccc2N=C(n2cncn2)N1c1ccccc1 (configuration not stated)	> 50		8					
CC(=O)CC1c2cc(Cl)ccc2N=C(n2cncn2)N1C(C)C (configuration not stated)	> 50		17					
CC(=O)CC1c2ccccc2N=C(n2cncn2)N1c1ccccc1 (configuration not stated)	129 (≈ 389 µM)	0	24	11	0			
CC(=O)CC1c2ccccc2N=C(n2cncn2)N1c1cccc(C)c1 (configuration not stated)	60.1 (≈ 174 µM)	0	44	19	12			
CC(=O)CC1c2ccccc2N=C(n2cncn2)N1c1ccc(Cl)cc1 (configuration not stated)	> 50		10					
CC(=O)CC1c2ccccc2N=C(n2cncn2)N1c1ccc(F)cc1 (configuration not stated)	> 50		14					
CC(=O)CC1c2ccccc2N=C(n2cncn2)N1C(C)C (configuration not stated)	> 50		10					
CC(C)(C)C(=O)CC1c2ccccc2N=C(n2cncn2)N1c1ccccc1 (configuration not stated)	90 (≈ 241 µM)	0	35	15	8			
Cc1cccc(N2C(n3cncn3)=Nc3ccccc3C2CC(=O)C(C)(C)C)c1 (configuration not stated)	67.1 (≈ 173 µM)	0	40	22	8			
CC(=O)CC1c2cc(Cl)ccc2N=C(n2ccnc2)N1C(C)C (configuration not stated)	128 (≈ 387 µM)	0	30	12	8			
CC(C)(C)C(=O)C(Oc1ccc(Cl)cc1)n1cncn1 (configuration not stated) [TRIADIMEFON]		0	100	60	27		100	
